Measured values from different studies.
Compare with care: the assays were run in different laboratories.
Target: Calcium/calmodulin-dependent protein kinase kinase 2 (CAMKK2, Homo sapiens, UniProt Q96RR4)

O=C(O)[C@@H]1[C@@H](Cn2nnc3ccccc3c2=O)CC[C@H]1C(=O)c1ccc(OCCC2CCOCC2)cc1
remaining binding (cell-free assay; competition with immobilised ligand; 1 µM): 100%

O=C(c1ccc(Nc2ncc(Cl)c(-c3ccc(Cl)s3)n2)cc1)N1CCC(N2CCCC2)CC1
remaining binding (binding; competition with immobilised ligand; 1 µM): 65%

Nc1ncc2c(n1)-c1c([nH]c3ccc(C#CC4CC4)cc13)CCCC2
remaining binding (binding; competition with immobilised ligand; 1 µM): 94%

N[C@H]1CCN(c2nccc(-c3cnn4ncccc34)n2)C1
remaining binding (binding; 1 µM): 100%

COc1cnc(Nc2cccc(S(N)(=O)=O)c2)nc1N1CCN(c2ccccc2)C(=O)C1
remaining binding (binding; competition with immobilised ligand; 1 µM): 100%

O=C(NCC1CCOCC1)c1n[nH]cc1NC(=O)c1c(F)cccc1F
remaining binding (binding; competition with immobilised ligand; 1 µM): 68%

COc1ncc2cc3ccccc3nc2c1C#N
remaining binding (cell-free assay; competition with immobilised ligand; 5 µM): 96%

N#Cc1ccc(Nc2ccc3[nH]c(=O)[nH]c3c2)c(Cl)c1
remaining binding (cell-free assay; competition with immobilised ligand; 1 µM): 91%

c1cncc(-c2cccc(Nc3nccc(NC4CCCCC4)n3)c2)c1
remaining binding (binding; competition with immobilised ligand; 10 µM): 69%

COc1cccc(CNC(=O)c2nc3scc(COCc4ccc(C(=O)O)cc4)c3c(=O)[nH]2)c1
remaining binding (cell-free assay; competition with immobilised ligand; 1 µM): 100%

Cc1cnn2ncc(-c3ccnc(N(C)C)n3)c2c1
remaining binding (binding; 1 µM): 63%

FC(F)(F)Oc1cccc(-c2cnc3ccc(-c4ccncc4)nn23)c1
remaining binding (cell-free assay; competition with immobilised ligand; 5 µM): 55%

c1cnn2ncc(-c3ccnc(N4CCC45COC5)n3)c2c1
remaining binding (binding; 1 µM): 80%

CO[C@H]1CC[C@H](CNc2ccc(S(=O)(=O)NC(=O)c3ccc(N4CCN(CC5=C(c6ccc(Cl)cc6)CC(C)(C)CC5)CC4)cc3Oc3cnc4[nH]ccc4c3)cc2[N+](=O)[O-])CC1
remaining binding (cell-free assay; competition with immobilised ligand; 1 µM): 81%

CC1CCCN1c1nccc(-c2cnn3ncccc23)n1 (centres unmarked)
remaining binding (binding; 1 µM): 100%

CO[C@@H](C)c1c(Nc2ccc([C@H](N(C)C(=O)C3CCS(=O)(=O)CC3)C(F)(F)F)cc2)cnc2cc(Cl)nn12
remaining binding (cell-free assay; competition with immobilised ligand; 1 µM): 80%

CN(c1nccc(-c2cnn3ncccc23)n1)C1CC1
remaining binding (binding; 1 µM): 100%

O=C(NCCCN1CCOCC1)c1ccc(Nc2nccc(-c3cc4ccccc4s3)n2)cc1
remaining binding (binding; competition with immobilised ligand; 1 µM): 81%

Cc1cc(NC(=O)c2cccc(S(F)(F)(F)(F)F)c2)cc(-n2ccn3nc(-c4cccnc4)cc23)c1
remaining binding (cell-free assay; competition with immobilised ligand; 1 µM): 99.6%

C[C@@H]1CCN(c2nccc(-c3cnn4ncccc34)n2)C1
remaining binding (binding; 1 µM): 72%
